Source: ChEMBL document CHEMBL3865789, “Synthesis and biological evaluation of isomeric methoxy substitutions on anti-cancer indolyl-pyridinyl-propenones: Effects on potency and mode of activity” (2016)
Calls of active or inactive are those of the source. The rule behind the calls is not given here.

Assays:
[1] = Growth inhibition of human U251 cells after 48 hrs by sulforhodamine B colorimetric assay; type: functional; settings: U-251, 48 h
Outline: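 U251 glioblastoma cells kept in DMEM with 10% FBS at 37°C, 5% CO2. Compounds in DMSO; vehicle-only controls. SRB colorimetric read-out at a 48 h end-point. Mean ± S.D. of three separate SRB assays.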

[2] = Growth inhibition of human U251 cells at 10 uM after 48 hrs by sulforhodamine B colorimetric assay relative to control; type: functional; settings: U-251, 48 h, read-out: GI
Outline: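 U251 glioblastoma cells kept in DMEM with 10% FBS at 37°C, 5% CO2. Compounds in DMSO; vehicle-only controls. SRB colorimetric read-out at a 48 h end-point. GI50 relative to untreated control calculated by the NCI-60 protocol; top concentration tested 10 μM. Mean ± S.D. of three separate SRB assays.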

U-251 [3] = assay: Induction of methuosis in human U251 cells assessed as rounding of cell body at 2.5 uM after 24 hrs by phase contrast microscopic analysis; type: functional, cell-based
U-251 [4] = assay: Mitotic arrest in human U251 cells assessed as accumulation at G2/M phase at >=500 nM after 24 hrs by propidium iodide staining based flow cytometric analysis; type: functional, cell-based
Outline: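 U251 cells seeded at 3.5 × 10^5 per 60 mm dish and treated the next day for 24 h. Attached and detached cells were harvested by trypsin and fixed in ice-cold 70% ethanol. They were then suspended in PBS with 6.25 mM MgSO4 and 1 mM CaCl2, RNase A-treated at 37 °C for 15 min and stained with propidium iodide. DNA content was read by flow cytometry.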

U-251 [5] = assay: Induction of methuosis in human U251 cells assessed as rounding of cell body at 2.5 uM after 48 hrs by phase contrast microscopic analysis; type: functional, cell-based
U-251 [6] = assay: Induction of microtubule disruption in human U251 cells up to 2.5 uM by DAPI staining based immunofluorescence microscopy; type: cell-based
Outline: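 U251 cells seeded on glass coverslips, 350,000 per 60 mm dish. One day later, fresh medium with compound at the stated concentrations was added for 24 h. Cells were fixed and stained with monoclonal anti-α-tubulin, then Alexa Fluor 568 goat anti-mouse IgG. Nuclei counterstained with DAPI.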

U-251 [7] = assay: Induction of methuosis in human U251 cells assessed as cell detachment from dish at 2.5 uM after 24 hrs by phase contrast microscopic analysis; type: functional, cell-based
U-251 [8] = assay: Induction of methuosis in human U251 cells assessed as vacuolization at 2.5 uM after 48 hrs by phase contrast microscopic analysis; type: functional, cell-based
U-251 [9] = assay: Induction of methuosis in human U251 cells assessed as formation of membrane blebs on cell surface at 2.5 uM after 48 hrs by phase contrast microscopic analysis; type: functional, cell-based

Row | SMILES | GI50 [1] [µM] | inhibition of growth at 10 µM [2] [%] | further results
1 | COc1ccc2c(c1)c(/C=C/C(=O)c1ccncc1)c(C)n2C | > 10 | < 50 | –
2 | COc1cc(OC)c(C(=O)/C=C/c2c(C)[nH]c3ccc(OC)cc23)c(OC)c1 | 3.74 | – | –
3 | COc1cccc2c(/C=C/C(=O)c3ccncc3)c(C)[nH]c12 | 4.42 | – | –
4 | COc1ccc2[nH]c(C)c(/C=C/C(=O)c3cc(OC)c(OC)c(OC)c3)c2c1 | > 10 | < 50 | –
5 | COc1cc2[nH]c(C)c(/C=C/C(=O)c3ccncc3)c2cc1OC | > 10 | < 50 | –
6 | COc1ccc2c(/C=C/C(=O)c3ccncc3)c(C)[nH]c2c1 | 0.09 | – | Activity (U-251 [3]): Active; Activity (U-251 [4]): Active; Activity (U-251 [5]): Active; Activity (U-251 [6]): Active; Activity (U-251 [7]): Active; Activity (U-251 [8]): Active; Activity (U-251 [9]): Active
7 | COc1cccc2[nH]c(C)c(/C=C/C(=O)c3ccncc3)c12 | 8.67 | – | Activity (U-251 [8]): Active
8 | COc1ccc2c(/C=C/C(=O)c3ccncc3)c(C(F)(F)F)[nH]c2c1 | > 10 | < 50 | –
